Results published in ChEMBL document CHEMBL1137528, “Preparation of tetrahydroimidazo[2,1-a]isoquinolines and their use as inhibitors of gastric acid secretion” (Bioorg Med Chem, 2007).

Key:
[1] = Inhibition of H+/K+ ATPase in hog gastric mucosa; assay type: tissue-based, Sus scrofa
Procedure, shortened: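 Hog gastric H+/K+-ATPase (0.5–1 µg/100 µl), nigericin 1:1 with enzyme. Buffer 4 mM Pipes/8 mM Tris pH 7.4, 0.25 M sucrose, 1 mM MgCl2, 1 mM KCl as stimulant. Compounds 1e-4 to 1e-9 M final from DMSO stocks. Started with 1 mM Na-ATP, 30 min at room temperature. Phosphate read by malachite green at 680 nm; sigmoidal fit gives IC50.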

[2] = test system: Gastric gland; experiment: Effect on acid secretion in rabbit intact gastric glands assessed as inhibition of [14C][…] accumulation; assay type: functional, tissue-based; details: Oryctolagus cuniculus
Procedure, shortened: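 Glands stimulated with 1 mM dibutyryl cAMP with or without inhibitor (3 nM–100 µM). Stopped by centrifugation, 10 s at 20,000g. 14C-aminopyrine radioactivity measured in supernatant and in NaOH-dissolved pellet. Accumulation taken from the pellet/supernatant ratio, normalized to gland wet/dry weight. IC50 obtained by fitting the expected inhibition equation.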

[3] = Dissociation constant, pKa of the compound; assay type: physicochemical
Procedure, shortened: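 Potentiometric co-solvent titration in 0.15 mol/l KCl over pH 2.0–11.0 at 25 °C. Methanol used as co-solvent in varying portions, with 0.5 mol/l KOH and HCl as titrants.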

[4] = Distribution coefficient, log D at pH 7.4; assay type: physicochemical; details: octanol/water
Procedure, shortened: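 Potentiometric titration, pH 2.0–11.0, 25 °C, in 0.15 mol/l KCl mixed with water-saturated 1-octanol in varying octanol portions. Titrants were 0.5 mol/l KOH and HCl. Distribution coefficients between 1-octanol and aqueous KCl were derived from these titrations.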

Log IC50 [1]	IC50 [2] [nM]	pKa [3]	logD [4]	Compound
-4.9	1260	7.22	3.31	COCCNC(=O)c1cn2c(C)c(C)nc2c2c1CCC(c1ccccc1)C2 (configuration not stated)
-4.8	7940	6.67	2.77	Cc1cn2cc(C(=O)N(C)C)c3c(c2n1)CC(c1ccccc1)CC3 (configuration not stated)
-6.3	2000	7.79	3.93	COCc1cn2c(C)c(C)nc2c2c1CCC(c1ccccc1)C2 (configuration not stated)
-5.1	7940	7.63	3.81	Cc1cn2ccc3c(c2n1)CC(c1ccccc1)CC3 (configuration not stated)
-5.5	10000	6.32	2.23	Cc1nc2c3c(c(C(=O)N(C)C)cn2c1CO)CCC(c1ccccc1)C3 (configuration not stated)
-6	398	7.16	2.9	Cc1nc2c3c(c(C(=O)N(C)C)cn2c1C)CCC(c1ccccc1)C3 (configuration not stated)
-7	63.1	–	–	Cc1nc2c3c(ccn2c1CC#N)CCC(c1ccccc1)O3 (configuration not stated)
-5.9	2000	7.26	3.21	Cc1nc2c3c(c(C(N)=O)cn2c1C)CCC(c1ccccc1)C3 (configuration not stated)
-6.2	1000	–	–	CNC(=O)c1cn2c(C)c(C)nc2c2c1CCC(c1ccccc1)C2 (configuration not stated)
-5.9	10000	7.22	2.81	Cc1nc2c3c(c(C(=O)NCCO)cn2c1C)CCC(c1ccccc1)C3 (configuration not stated)
-5.9	316	7.2	3.37	Cc1nc2c3c(c(C(=O)N4CCCC4)cn2c1C)CCC(c1ccccc1)C3 (configuration not stated)
-5	6310	7.05	2.76	Cc1nc2c3c(c(C(=O)N4CCOCC4)cn2c1C)CCC(c1ccccc1)C3 (configuration not stated)
-4.9	10000	5.11	3.8	Cc1nc2c3c(c(C(=O)N(C)C)cn2c1Br)CCC(c1ccccc1)C3 (configuration not stated)
-6.6	794	8.05	3.9	Cc1nc2c3c(ccn2c1C)CCC(c1ccccc1)C3 (configuration not stated)
